Autophagy HCS = autophagy modulators in MEF cells, primary screen, imaging, high-content, MEF GFP-LC3 | AID 463193, 2010 | actives 0.98% (n = 190,000) | calls only at 10 µM (by protocol) | MEF GFP-LC3 puncta imaging; test concentration mostly 10 µM;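 active = percentage of spot-positive cells more than 3 SD above its plate mean, without a fluorescence outlier flag or 80% toxicity; inconclusive = no clear call, values can overlap the other calls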;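 also: spot-positive cell cutoff set from DMSO-treated cells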
Hsp70 activator = Hsp70 transcriptional activators, primary screen, cell-based, HeLa, Hsp70 promoter luciferase, luminescence, 10 µM; HeLa Hsp70 promoter luciferase reporter; scaled: vehicle 0, proteasome-inhibitor control 100%; activation, % at 10 µM; actives 0.04% (n = 200,000); AID 1203, 2008;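 active = activation above the mean across all tested compounds plus 3 SD, cutoff set per campaign, cut at about 5.5% in these data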;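 also: 100% = MG132 at 30 µM as the positive control and 0% = DMSO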
bCat nuc transl = modulators of beta-catenin nuclear translocation, primary screen, imaging, HeLa cells, immunofluorescence, high-content. nuclear translocation activity, % at 5 µM. actives 0.3% (n = 190,000);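 active = nuclear translocation activity above 50% at 5 µM, with a well cell count of 50 or more; inconclusive = wells under 50 cells across six images, flagged as toxic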;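 also: per-cell ratio of nuclear to cytoplasmic median beta-catenin stain intensity; plate controls were DMSO negative control for no effect and GSK-3 inhibitor IX positive control for full effect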
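Test system: human HeLa cells, endogenous beta-catenin. Times: 24 h compound exposure, 37°C. Measured by: beta-catenin immunofluorescence imaging with DAPI.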
Dynein cargo inh = inhibitors of GR-EGFP nuclear translocation, primary screen, dynein cargo transport inhibitor project, imaging, high-content, 3617.4 mouse cells. test concentration mostly 20 µM; stimulated with dexamethasone, 1 µM; stronger effect = lower value. z-score, hits read low. actives 0.47% (n = 220,000);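 active = plate z-score of nuclear minus cytoplasmic receptor signal below a set negative limit, without overly bright fluorescence or cell loss, cut at about -3.5 in these data, passing the limit was not always enough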;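 also: z-score of nuclear minus cytoplasmic ring GR-EGFP intensity difference per well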
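medium = tetracycline-free induction medium containing charcoal-stripped FBS | also added = 1.0 µM final dexamethasone stimulus | schedule = 48 h induction, 1 h compound, 30 min dex at 37 °C | technique = fixed, Hoechst-stained cells imaged at 10x for EGFP | measure = GR-EGFP nuclear translocation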
MT stabilizer = microtubule stabilizers in HeLa cells, primary screen, imaging, high-content imaging; actives 0.83% (n = 200,000); HeLa tubulin immunostaining HCS, 24 h; share of cells brighter than vehicle mean+2SD; AID 2205, 2009; % tubulin-high responders, % at 10 µM;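 active = plate Z-score above 3 for both tubulin-high and condensed-nucleus cell shares, with cell loss under 80%, at 10 µM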;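 also: anti alpha tubulin signal scored within the nucleus-defined area of each cell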
* hit, by the source's call; i = inactive; ? = inconclusive; . = no result shown; + = active, no number. A selection: hits, their analogues and other compounds. The true share with any hit is near 2.1%.

SMILES	Autophagy HCS	Hsp70 activator	bCat nuc transl	Dynein cargo inh	MT stabilizer
COC(=O)c1c(C)oc2ccc(N(C(=O)c3ccncc3)S(=O)(=O)c3ccc(C)cc3C)cc12	i	-0.3	-0.4	-0.532	14.1*
COc1ccc(/C=N/Nc2ccc([N+](=O)[O-])cc2)cc1Cn1cc([N+](=O)[O-])cn1	i	-0.1	51.3*	-0.0672	9.1
CCOC(=O)C1CCN(C(=O)c2cccnc2Oc2ccccc2)CC1	.	.	-1.3	4.04	.
CC(C)Cn1c(N)c(C(=O)CSc2nc3ccccc3c(=O)n2CCCN2CCOCC2)c(=O)n(C)c1=O	+	-0.3	-1.0	1.41	2.9
Cc1cc(Br)ccc1OCCCCN1CCCCC1	i	-0.1	0.4	-0.0173	2.0
CCC(C)N(CC(=O)Nc1cccc(C)c1C)C(=O)CCl (stereo not drawn)	+	-0.1	7.0	-3.31	18.5
COc1cnc(SCc2c(Cl)cccc2Cl)nc1Cl	+	-0.2	.	0.801	1.0
COc1ccc(S(=O)(=O)Nc2ccccc2C)cc1	i	-0.5	-6.7	0.605	34.8
CC(C)(C)C(=O)Nc1ccc(-c2cc3cc(Cl)ccc3o2)cc1	.	.	-0.8	-0.774	.
CCOC(=O)C1C(c2cccs2)NC(=O)NC1(O)C(F)(F)F (stereo not drawn)	i	-0.5	-0.7	-0.163	1.6
COc1cccc(-c2nn(C)c3sc(C(=O)Nc4ccc5c(c4)OCCO5)cc23)c1	+	0.0	-0.1	0.795	3.4
Cc1cc(C)n(-c2nc3ccccc3c(=O)n2OCC(=O)OCc2ccccc2)n1	+	0.1	-1.7	-0.51	1.6
CC(=O)c1ccc(NC(=S)Nc2cccc(Cl)c2C)cc1	i	0.2	-4.4	-0.486	2.2
COc1ccc(S(=O)(=O)Nc2cc3c4c(oc3c3ccccc23)CCCC4=O)cc1	i	-0.1	-1.3	-0.365	24.9*
Cc1cccc(OCCCC(=O)NCC(=O)Nc2cccc(C)c2C)c1	i	-0.3	-1.3	0.043	1.9
COC(=O)c1ccc2c(=O)n(CC3CCCO3)c(SCC(=O)Nc3ccccc3OC)nc2c1 (stereo not drawn)	+	-0.4	0.0	0.296	5.5
Cc1ccc(NC2=C/C(=N\S(=O)(=O)c3cccs3)c3ccccc3C2=O)c(C)c1	i	-0.3	-0.9	-2.15	28.3
COCCNc1cc(N)c([N+](=O)[O-])cc1[N+](=O)[O-]	i	-0.1	-7.3	-0.237	4.7
CCCNC(=O)Cn1c(=O)/c(=C\c2ccc(-c3cccc([N+](=O)[O-])c3)o2)s/c1=C\C(=O)C(C)(C)C	+	-0.3	3.5	-2.75	2.8
COc1ccc(C(=O)/C=C2/Sc3cc4c(cc3N2C)OCO4)cc1	i	-0.1	6.1	0.0983	3.1
CN1CC=C2C(C#N)=C(N)C(C#N)(C#N)[C@H](c3ccoc3)[C@H]2C1	+	-0.2	.	8.11	1.6
Cc1ccc(S(=O)(=O)Nc2c(C)n(C)n(-c3ccccc3)c2=O)cc1C(=O)OCC(=O)N1CCCC(C)C1 (stereo not drawn)	i	-0.2	-3.9	-0.498	3.2
COc1ccc(-n2c(Cc3cccn3C)nnc2SCC(=O)NCc2ccc(F)cc2)cc1	i	-0.4	0.6	-0.7	3.1
CCOC(=O)c1sc(SC)c2c1CCCC2=O	.	.	0.6	-0.513	.
COc1cccc(-c2cc(=O)c3cc(NC(=O)c4ccc(N(C)C)cc4)ccc3[nH]2)c1	i	1.2	87.8*	0.235	4.3
SMILES	Autophagy HCS	Hsp70 activator	bCat nuc transl	Dynein cargo inh	MT stabilizer
O=C(N/N=C/c1c[nH]c2ccccc12)c1cc(-c2ccc(-c3ccccc3)cc2)n[nH]1	i	-0.3	12.9	-0.487	12.1
CC(=C/c1ccco1)/C=N/NC(=O)c1ccncc1	.	.	3.1	-0.0716	.
COc1ccccc1NC(=O)c1oc2ccccc2c1NC(=O)c1cc(OC)c(OC)c(OC)c1	+	-0.3	.	-3.77	36.4*
CC1CCCN(Cc2csc(N)n2)C1 (stereo not drawn)	i	-0.2	-7.1	-0.26	4.4
COc1ccc(N(CC(=O)Nc2ccc3c(c2)OCO3)S(=O)(=O)c2ccc(F)cc2)cc1	+	-0.4	-0.9	-2.61	1.8
CCc1ccccc1-n1nnnc1-c1cnccc1C(F)(F)F	.	.	2.0	0.561	.
CCOC(=O)COc1ccccc1/C=C\[N+](=O)[O-]	i	1.3	1.2	-3.56*	1.6
Cc1ccc(OCc2n[nH]c(=S)n2C2CCCCC2)cc1	i	-0.3	-2.3	-0.839	1.7
C=CCn1c(Oc2cc(C)ccc2C)nc2c1c(=O)n(C)c(=O)n2C	+	-0.5	-1.0	0.736	3.2
CCOc1nc(NC(=O)NC(=O)c2ccccc2)nc(-c2ccccc2)n1	+	-0.1	-1.6	-0.314	3.9
O=c1oc2cc(O)ccc2cc1-c1nc2c(s1)CCc1ccccc1-2	?	-0.1	-1.1	-2.36	4.3
CC(C)(C)NC(=O)CSc1ccc(C(C)(C)C)cc1	i	0.5	0.9	-0.242	1.3
CC(OC(=O)c1oc2ccccc2c1CSC1CCCCC1)C(=O)NC(N)=O (stereo not drawn)	i	-0.2	-0.8	-0.484	2.4
C#C[C@]1(O)CC[C@H]2[C@@H]3CCc4cc(OC5CCCC5)ccc4[C@H]3CC[C@@]21C	.	0.0	0.0	.	.
Cc1cc(C)cc(NC(=O)Nc2ccc(Cl)cn2)c1	i	0.4	-1.2	0.187	3.1
c1ccc2c(-c3csc(-c4ccncc4)n3)c[nH]c2c1	+	0.1	1.2	0.169	3.8
COc1cc(C2=NOC(C(=O)NCc3ccc(F)cc3)C2)cc(OC)c1OC (stereo not drawn)	+	0.3	73.2*	1.21	24.3*
CCSc1ncnc2sc(C)c(C)c12	+	-0.2	5.1	0.0263	5.1
CCCCN(CCCC)Cc1ccc(C(=O)NNC(=O)Nc2ccccc2)o1	+	-0.1	0.3	0.302	1.4
CC(C)CCN1CCN(Cc2ccc(Oc3ncccn3)cc2)CC1CCO (stereo not drawn)	+	0.5	1.0	-0.417	2.8
COc1ccc(N2CCN(C(=O)c3cc4c(-c5cccc(OC)c5)nn(C)c4s3)CC2)cc1	+	-0.1	0.2	0.121	3.9
CCOc1ccccc1NC(=O)c1ccccc1-c1nc(-c2ccccc2)no1	i	0.1	1.6	0.044	32.2*
CCOC(=O)c1ccc(NCCOC)c([N+](=O)[O-])c1	+	0.1	-2.3	-0.566	2.8

Bioassay records (PubChem)
